# Source: PubChem (The Scripps Research Institute Molecular Screening Center)
# Sampled rows, rich in hits. Any-hit rate of the full collection: about 3.9%.
# CHRM1 antagonist = human M1 muscarinic receptor antagonists, primary screen, CHO-K1 cells, Fluo-8 calcium fluorescence, 1536-well; Muscarinic acetylcholine receptor M1 (Homo sapiens), P11229; CHO-K1 hM1, ACh EC80 antagonist; inhibition, % at 3 µM; 360,000 compounds, 1.3% hits;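 active = percent inhibition above its own plate's cutoff, namely the mean of that plate's compound wells plus 3 SD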;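 note: peak over basal fluorescence ratio during 140 s after agonist addition; 0% = ACh EC80 plus DMSO and 100% = DMSO alone without agonist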
# Target sequence (P11229 whole entry, looked up): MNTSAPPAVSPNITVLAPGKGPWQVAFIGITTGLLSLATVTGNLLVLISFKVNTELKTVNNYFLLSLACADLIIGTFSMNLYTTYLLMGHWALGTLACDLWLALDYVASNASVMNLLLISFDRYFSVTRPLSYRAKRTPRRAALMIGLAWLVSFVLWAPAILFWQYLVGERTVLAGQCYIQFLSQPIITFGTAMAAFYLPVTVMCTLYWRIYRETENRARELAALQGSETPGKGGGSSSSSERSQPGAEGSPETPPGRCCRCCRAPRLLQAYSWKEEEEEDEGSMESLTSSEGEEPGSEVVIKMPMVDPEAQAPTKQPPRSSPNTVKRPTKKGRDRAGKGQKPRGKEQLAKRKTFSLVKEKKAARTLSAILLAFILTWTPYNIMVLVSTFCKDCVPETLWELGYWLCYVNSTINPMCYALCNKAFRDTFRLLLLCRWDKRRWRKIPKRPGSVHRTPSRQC
# CHRM1 PAM = human M1 muscarinic receptor positive allosteric modulators, primary screen, CHO-K1 cells, Fluo-8 calcium fluorescence, 1536-well. Muscarinic acetylcholine receptor M1 (Homo sapiens), P11229. CHO-K1 hM1, ACh EC20; 0% = ACh EC20, 100% = maximal ACh. activation, % at 3 µM. 360,000 compounds, 0.088% hits. AID 588819, 2011; in the data active = activation above about 19%, passing the limit was not always enough
# TAAR1 antagonist = human TAAR1 antagonists, primary screen, Fluo-8 calcium fluorescence, CHO RD-HGA16 cells; 360,000 compounds, 1.5% hits; inhibition, % at 3 µM; antagonist; AID 624466, 2012;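 active = inhibition above a per-plate cutoff, the mean inhibition of test compounds on that plate plus 3 SD, cut at about 49% in these data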;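 note: 0% = DMSO plus EC80 beta-PEA response and 100% = DMSO alone without agonist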
# Target sequence (Q96RJ0 whole entry, looked up): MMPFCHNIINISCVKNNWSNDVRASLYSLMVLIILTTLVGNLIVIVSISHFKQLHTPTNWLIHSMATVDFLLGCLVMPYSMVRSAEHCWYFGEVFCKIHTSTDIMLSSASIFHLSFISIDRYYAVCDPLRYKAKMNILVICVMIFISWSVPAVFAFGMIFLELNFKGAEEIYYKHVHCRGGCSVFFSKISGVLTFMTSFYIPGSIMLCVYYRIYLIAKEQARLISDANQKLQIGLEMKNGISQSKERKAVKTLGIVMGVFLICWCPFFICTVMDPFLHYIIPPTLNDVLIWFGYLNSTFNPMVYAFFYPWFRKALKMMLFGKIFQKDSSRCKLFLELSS
#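 Assay system: RD-HGA16 CHO cells with stable hTAAR1 and Gα16 / Reagent: EC80 β-phenethylamine stimulus / Doses: 3 µM, single point / Timing: dye loading 75 min at 37 °C, then 30 min room temperature / Measured by: Fluo-8 intracellular calcium dye fluorescence, real-time kinetic reads / Controls: vehicle wells and EC80 agonist wells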
# HTR2A ag = mouse Htr2a agonists via beta-arrestin recruitment, primary screen, cell-based, luminescence; 5-hydroxytryptamine receptor 2A (Mus musculus), P35363; activation, % at 7.6 µM; CHO-K1 mHTR2A beta-arrestin complementation; percent of 30 µM serotonin response; AID 624169, 2012; 360,000 compounds, 0.66% hits;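 active = activation above a run cutoff, the mean activation of all tested compounds plus 3 SD, cut at about 14% in these data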;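 note: 0% = plate median of compound wells and 100% = 30 µM serotonin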
# TAAR1 agonist = human TAAR1 agonists, primary screen, Fluo-8 calcium fluorescence, CHO RD-HGA16 cells; vehicle wells 0%, saturating PEA agonist 100%; Trace amine-associated receptor 1 (Homo sapiens), Q96RJ0; activation, % at 3 µM; 360,000 compounds, 0.99% hits;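 active = activation above the mean activation of all test compounds in the run plus 3 SD, cut at about 38% in these data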
#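 System: CHO RD-HGA16 cells carrying human TAAR1 plus Gα16; Incubation: 17-24 h seeding, 75 min 37 °C dye, 30 min RT; Measured by: Fluo-8 fluorescence, 5 s baseline then 140 s kinetic read; Control set: DMSO and PEA EC100; Replication: single well for each compound.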
# M1 ag = human M1 muscarinic receptor agonists, primary screen, Fluo-8 calcium fluorescence, CHO-K1 cells, HTS; activation, % at 3 µM; CHO-K1 hM1, agonist mode; 0% DMSO, 100% acetylcholine EC100; 360,000 compounds, 0.33% hits; Muscarinic acetylcholine receptor M1 (Homo sapiens), P11229;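 active = activation above the run's mean compound activation plus 3 SD, cut at about 16% in these data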;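 note: peak over basal fluorescence ratio within a 140 s kinetic read after compound addition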
# TAAR1 ag confirm = human TAAR1 agonists, retest of hits, confirmation, Fluo-8 calcium fluorescence, CHO RD-HGA16 cells | shares compounds with TAAR1 agonist | scaled: DMSO 0%, maximal phenethylamine 100% | activation, % at 3 µM | 2,400 compounds, 82% hits;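 active = activation above a cutoff set at the run's mean compound activation plus 3 SD, cut at about 39% in these data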
# Ga16 nonsel ag = nonselective calcium mobilization agonists, CHO-Ga16 cells, counter-screen for hTAAR1 agonist project, cell-based, fluorescence, CHO-Ga16 parental line; shares compounds with TAAR1 agonist; Fluo-8 calcium fluorescence; normalized to maximal ATP response, DMSO zero; activation, % at 3 µM; 2,400 compounds, 50% hits;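 active = activation above the run cutoff, the mean activation over all tested wells plus 3 SD, cut at about 12% in these data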;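 note: 0% = DMSO wells and 100% = maximal ATP response on the peak over basal ratio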
# TAAR1 desens = TAAR1 desensitization by agonist hits, confirmation, counter-screen for TAAR1 agonist project, cell-based, fluorescence, tachyphylaxis; CHO RD-HGA16 hTAAR1, Fluo-8 calcium, beta-PEA response inhibition; AID 651951, 2012; inhibition, % at 3 µM; shares compounds with TAAR1 agonist; 2,400 compounds, 46% hits;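 active = inhibition above the run cutoff, the mean inhibition of all test compounds plus 3 SD, cut at about 49% in these data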;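 note: beta-PEA stimulus applied at its EC80; loss of beta-PEA calcium signal after compound pretreatment read as receptor desensitization; 0% = DMSO with beta-PEA at EC80 and 100% = DMSO alone without agonist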
# Ga16 antag count = inhibition of ATP-evoked calcium response in CHO-Ga16 cells, counter-screen for TAAR1 agonist project, cell-based, fluorescence; shares compounds with TAAR1 agonist; CHO-Ga16 ATP-induced calcium, Fluo-8 fluorescence; inhibition, % at 3 µM; 2,400 compounds, 39% hits; AID 651952, 2012;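 active = inhibition above the plate's mean compound inhibition plus 3 SD, computed per plate, cut at about 22% in these data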;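 note: 0% = EC80 ATP with DMSO and 100% = DMSO wells without ATP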
# * hit, by the source's call; . = no result given.
SMILES,CHRM1 antagonist,CHRM1 PAM,TAAR1 antagonist,HTR2A ag,TAAR1 agonist,M1 ag,TAAR1 ag confirm,Ga16 nonsel ag,TAAR1 desens,Ga16 antag count
O=C(Cn1cc([N+](=O)[O-])cn1)N1CCCc2ccccc21,-0.5,1.1,-14.2,-5.2,4.6,1.6,.,.,.,.
COc1ccc2c(Cl)c(C(=O)N/N=C/c3ccncc3)sc2c1,-1.7,-0.8,48.7*,5.0,71.5*,-3.9,5.2,2.9,16.3,5.8
CCC(=O)Nc1ccc(C(=O)Nc2ccc(Br)cc2F)cc1,-3.0,9.8,82.9*,-2.6,74.9*,-5.6,13.9,3.0,11.1,12.6
CCOC(=O)c1cnn2c(C(F)(F)F)cc(-c3ccccc3)nc12,-8.0,-2.2,19.1,-2.4,24.0,-0.4,.,.,.,.
FC(F)(F)c1cc(CCN2CCNC[C@@H]2Cc2ccccc2)cc(C(F)(F)F)c1,18.8,11.2,-0.6,3.9,57.1*,-4.1,58.5*,16.7*,32.6,18.5
O=C(c1[nH]c(C(F)(F)F)nc1-c1ccccc1)N1CCc2ccccc2C1,-14.3,-2.7,11.4,0.3,81.3*,-2.5,93.2*,4.0,55.7*,1.1
COc1ccc2ccccc2c1-c1sc(Nc2ccccc2)n[n+]1-c1ccc(F)cc1,28.1,-19.6,-11.7,-12.1,64.0*,7.3,51.8*,25.4*,46.1,37.0*
CN(CCC#N)S(=O)(=O)c1ccc2[nH]cc(C(=O)NCCc3ccccc3)c(=O)c2c1,-2.8,5.4,11.9,-5.9,53.8*,-11.8,73.4*,0.2,20.1,6.1
O=C(C(=O)N1CCc2ccccc2C1)c1cn(CC(=O)N2CCCC2)c2ccccc12,13.5,-11.1,-0.4,-4.8,50.0*,-5.6,49.7*,2.8,10.5,10.5
O=C(NCCc1c[nH]c2ccccc12)C(=O)NCC1OCCCN1S(=O)(=O)c1cc(F)ccc1F (configuration not stated),5.1,-5.1,45.0,4.1,27.5,0.3,.,.,.,.
CCOC(=O)CC(=O)CSc1ncc(C(=O)OCC)c(N)n1,-25.9,5.0,-14.8,-3.9,4.5,-1.7,.,.,.,.
Cc1cccc(OCC(=O)Nc2ccc3c(c2)nc(CCN2CCCCC2)n3C)c1,10.8,-8.7,-9.6,-15.6,4.9,-6.0,.,.,.,.
O=C(N/N=C/c1ccc(O)c(O)c1)N/N=C/c1ccc(O)c(O)c1,-22.1,17.7,27.3,-2.8,97.5*,-1.2,83.3*,-0.7,73.2*,0.9
Cc1onc(-c2ccccc2)c1C(=O)NNC(=O)c1ccccc1O,-6.1,3.7,-6.3,-10.6,1.5,-2.6,.,.,.,.
O=C(CC(c1ccccc1)c1cc(Cl)ccc1O)N1CCCC1 (configuration not stated),3.9,-4.7,-21.7,-3.4,0.2,-4.5,.,.,.,.
COc1ccc(CCN2CC(C(=O)N(C)CC(=O)Nc3ccc(Cl)c(C(F)(F)F)c3)CC2=O)cc1OC (configuration not stated),-6.6,8.5,3.6,-6.3,6.1,-3.3,.,.,.,.
COc1ccc(NC(=O)Cc2ccc(Cl)cc2Cl)cn1,-17.6,9.0,1.5,2.6,56.4*,-1.1,24.1,7.3,13.1,7.7
C[C@H](NC(=O)C[C@@H]1C[C@@H]2c3cc(NC(=O)C4CCC4)ccc3O[C@@H]2[C@@H](CO)O1)c1ccccc1,.,.,3.9,.,3.3,.,.,.,.,.
COC(=O)c1c(C)[nH]c(C(=O)COc2ccc3ccc(=O)oc3c2)c1C,-5.3,7.9,50.9*,13.1,59.1*,1.7,18.7,13.7*,49.6*,30.8*
CCCNC(=O)C1(S(=O)(=O)c2ccccc2)CC=CC1,-4.1,5.3,5.4,5.1,12.6,-3.6,.,.,.,.
Nc1nc(Nc2ccccc2)sc1C(=O)c1ccccc1,-18.6,24.0,-32.7,-6.7,67.9*,16.0*,50.2*,23.4*,5.9,-2.0
C[C@H]1CN[C@@H](CCO)/C1=C\c1ccccc1,-9.3,4.1,-1.7,1.6,43.3*,-6.8,52.5*,0.7,28.8,10.0
COc1ccc(OCC(O)CNC(C)c2ccccc2)cc1 (configuration not stated),1.1,0.1,-25.8,-2.0,4.4,-4.1,.,.,.,.
CN1C(=S)N(c2cccnc2)C(=O)/C1=C\c1ccc(N(C)C)cc1,44.2*,-19.6,33.0,-3.9,73.8*,39.4*,29.3,38.6*,41.6,49.6*
CCOc1ccc(/C=N/NC(=O)CNC(=O)c2ccc(S(=O)(=O)N3CCOCC3)cc2)cc1,-3.2,9.4,5.0,-0.3,-1.0,-9.3,.,.,.,.
SMILES,CHRM1 antagonist,CHRM1 PAM,TAAR1 antagonist,HTR2A ag,TAAR1 agonist,M1 ag,TAAR1 ag confirm,Ga16 nonsel ag,TAAR1 desens,Ga16 antag count
COc1ccc(C(=O)Nc2nc(CC(=O)NCCc3cccc(OC)c3)cs2)cc1,9.1,-4.9,31.2,6.8,3.3,-1.9,.,.,.,.
c1ccc2c(c1)CCN(c1nc3cc4c(cc3s1)OCO4)C2,-0.4,1.1,61.2*,-5.5,85.3*,2.8,89.2*,-0.2,81.9*,8.8
COCC(C)N1C(=O)Cc2c1nc(N)c1c(N)nc(N3CCN(c4ccccc4F)CC3)c(C#N)c21 (configuration not stated),5.6,0.3,48.7*,-5.6,52.5*,-7.0,49.0*,24.6*,62.6*,44.6*
Cc1ccc(/C=N/NC(=O)c2nnn(-c3nonc3N)c2-c2cccs2)cc1,6.2,13.3,77.6*,-8.7,131.1*,68.8*,128.7*,96.1*,79.0*,42.5*
CCCOc1cc(C)c(S(=O)(=O)N2CCN(C)CC2)cc1C,-17.0,-0.6,-26.4,-7.4,45.7*,-3.3,42.2*,0.5,-4.9,-3.0
Cc1ccccc1C(=O)NNC(=S)NC(=O)c1ccc(Cl)cc1Cl,17.6,-24.8,108.9*,-0.4,181.3*,85.3*,132.4*,103.1*,104.1*,80.7*
CC(C)c1cc(C(=O)NCCc2cccs2)c(N)s1,.,.,.,-5.9,.,.,.,3.2,.,10.4
